Assay results from article PMC4153604 (European journal of medicinal chemistry, 2014).

Experiments:
Type in all cases: cell-based
[1] = test system: MIA PaCa-2 pancreatic cancer cells; test: Cell viability, resazurin assay; conditions: 20 µM, 48 h, 5% FBS
Summary of the method: (§1)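 Cell lines were maintained at 37°C, 5% CO2 to about 80% confluence: BxPC-3 in RPMI 1640, MIA PaCa-2 in DMEM, each with 10% FBS and penicillin/streptomycin. Trypsinized cells were plated at 1 × 10^4/well in 5% FBS medium and treated with 0–20 µM for 48 h. Resazurin (0.02% in DPBS) was added; fluorescence (ex 560/em 590 nm) was read after 2 h. EC50 came from nonlinear regression.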

[2] = test system: BxPC-3 pancreatic cancer cells; test: Cell viability, resazurin assay; conditions: 20 µM, 48 h, 5% FBS
Summary of the method: as §1

MIA PaCa-2 cells = test: Apoptosis assay, AO/EB staining; conditions: 0.5, 1 and 2 µM, 48 h, 5% FBS
Summary of the method: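 MIA PaCa-2 cells (5 × 10^4 per chamber-slide well) exposed to test compound at 0.5, 1 and 2 µM for 48 h in medium with 5% FBS. Stained with AO/EB (10 µg/mL each) and imaged by fluorescence microscopy (x40, 480/30 nm excitation). Green intact nuclei scored as viable; orange-red, condensed nuclei as apoptotic. Images representative of triplicate experiments.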

[3] = listed as farnesylthiosalicylamide

CC(C)=CCC/C(C)=C/CC/C(C)=C/CSc1ccccc1C(=O)O [FTS, S-t, t farnesylthiosalicylic acid]
effect on viability of the cells ([1]; listed as salirasib): ineffective
effect on viability of the cells ([2]; listed as salirasib): ineffective

CC(C)=CCC/C(C)=C/CC/C(C)=C/CSC[C@H](NC(=O)CCCCCN1CCN(C)CC1)C(=O)NC1CCCCCCC1 [8e, L-((4-methylpiperazinyl)hexanoyl)-S-(trans, trans-farnesyl) cysteine cyclooctylamide]
mode of cell death (AO/EB staining) (MIA PaCa-2 cells): signs of apoptosis were observed

CC(C)=CCC/C(C)=C/CC/C(C)=C/CSc1ccccc1C(N)=O [FTSA, S-t, t farnesylthiosalicylic amide]
effect on viability of the cells [1, 3]: ineffective
effect on viability of the cells [2, 3]: ineffective
